From ChEMBL document CHEMBL3763122, “Synthesis, vasorelaxant activity and 2D-QSAR study of some novel pyridazine derivatives” (Eur J Med Chem, 2016)
Structures can show the parent of a compound that is named as a salt.

Test: Vasorelaxant activity in Wistar rat thoracic aortic ring precontracted with norepinephrine hydrochloride
Type: functional
Details: Thoracic aorta
In short: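 Isolated rat thoracic aortic rings held at 2 g resting tension for 2 h. Contraction to norepinephrine hydrochloride (10^-6 M) measured before and after exposure to increasing concentrations of compound. Compounds dissolved in DMSO as a 0.01 M stock. DMSO-alone controls run at matching concentrations. Doxazosin mesylate served as reference standard.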

SMILES | IC50
Cc1cc(C)n(-c2ccc(-c3ccc(Cl)cc3)nn2)n1 | 213 µM
FC(F)(F)c1ccc(/C=N/Nc2ccc(-c3ccc(Cl)cc3)nn2)cc1 | 209 µM
N#Cc1cnn(-c2ccc(-c3ccccc3)nn2)c1N | 287 µM
COc1ccc(-c2ccc(-n3nc(C)cc3C)nn2)cc1 | 323 µM
CCOC(=O)c1cnn(-c2ccc(-c3ccc(OC)cc3)nn2)c1N | 216 µM
COc1ccc(-c2ccc(-n3ncc(C#N)c3N)nn2)cc1 | 260 µM
c1ccc(-c2ccc(N3CCCC3)nn2)cc1 | 235 µM
O=C(NNc1ccc(-c2ccc(Cl)cc2)nn1)NC1CCCCC1 | 177 µM
N#Cc1cnn(-c2ccc(-c3ccc(Cl)cc3)nn2)c1N | 310 µM
c1ccc(-c2ccc(-n3ccnc3)nn2)cc1 | 273 µM
CCOC(=O)c1cnn(-c2ccc(-c3ccc(Cl)cc3)nn2)c1N | 230 µM
COc1ccc(-c2ccc(-n3ccnc3)nn2)cc1 | 259 µM
Clc1ccc(-c2ccc(-n3ccnc3)nn2)cc1 | 255 µM
COc1cc2nc(N3CCN(C(=O)C4COc5ccccc5O4)CC3)nc(N)c2cc1OC (stereo not given) [DOXAZOSIN MESYLATE] | 226 µM
COc1cc(/C=N/Nc2ccc(-c3ccc(Cl)cc3)nn2)cc(OC)c1OC | 255 µM
Clc1ccc(-c2ccc(N3CCCC3)nn2)cc1 | 300 µM

More lines, now with the values ahead:

IC50 | SMILES
248 µM | COc1ccccc1-c1ccc(N/N=C/c2ccc(C(F)(F)F)cc2)nn1
225 µM | CCOC(=O)c1cnn(-c2ccc(-c3ccccc3OC)nn2)c1N
275 µM | NNc1ccc(-c2ccc(Cl)cc2)nn1
279 µM | COc1ccccc1-c1ccc(NN)nn1
299 µM | COc1ccccc1-c1ccc(-n2nc(C)cc2C)nn1
200 µM | COc1ccc(/C=N/Nc2ccc(-c3ccccc3OC)nn2)cc1
221 µM | COc1ccccc1-c1ccc(N/N=C/c2cc(OC)c(OC)c(OC)c2)nn1
235 µM | COc1ccc(-c2ccc(NN)nn2)cc1
284 µM | COc1ccccc1-c1ccc(N2CCCC2)nn1
205 µM | COc1ccc(/C=N/Nc2ccc(-c3ccc(Cl)cc3)nn2)c(OC)c1
254 µM | CCOC(=O)c1cnn(-c2ccc(-c3ccccc3)nn2)c1N
206 µM | NNc1ccc(-c2ccccc2)nn1
198 µM | Cc1cc(C)n(-c2ccc(-c3ccccc3)nn2)n1
217 µM | COc1ccc(/C=N/Nc2ccc(-c3ccc(Cl)cc3)nn2)cc1
205 µM | COc1ccccc1-c1ccc(-n2ccnc2)nn1
259 µM | COc1ccc(/C=N/Nc2ccc(-c3ccccc3OC)nn2)c(OC)c1
316 µM | COc1ccccc1-c1ccc(-n2ncc(C#N)c2N)nn1
207 µM | O=C(NNc1ccc(-c2ccc(Cl)cc2)nn1)Nc1ccccc1
266 µM | COc1ccccc1-c1ccc(NNC(=O)NC2CCCCC2)nn1
